Measurements taken from ChEMBL document CHEMBL5506039, “Discovery and Optimization of Tambjamines as a Novel Class of Antileishmanial Agents” (J Med Chem, 2024).
pEC50: −log10 of the molar value.

Key:
[1] = Cytotoxicity against mouse J774.A1 cells assessed as cell survival at 0.1 uM measured after 96 hrs by SYBR Green II dye based analysis relative to control; assay type: toxicity; conditions: read-out: Survival
Outline: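 Uninfected J774A.1 mouse macrophages were plated at 1 × 10⁴ cells/well in DMEM with 10% heat-inactivated FBS and left 3 h at 37 °C to reattach. Compounds were added from DMSO, and analogues were screened at 0.1 μM. After 96 h at 37 °C in 5% CO₂, medium was removed. SYBR Green II (1:1000 in 1% Triton/PBS) was added for 1 h in the dark at room temperature, and fluorescence was read at Ex 485/Em 535 as a DNA-content measure of viability.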

Leishmania mexicana [2] = assay: Antileishmanial activity against Leishmania mexicana MNYC/BZ/62/M379 amastigotes expressing red-shifted firefly luciferase from integrated ribosomal (28S) RNA locus infected in mouse J774.A1 cells assessed as parasite survival at 0.1 uM measured after 96 hrs by luminescence based analysis relative to control; assay type: functional; conditions: MNYC/BZ/62/M379, J774.A1
Leishmania mexicana [3] = assay: Antileishmanial activity against Leishmania mexicana MNYC/BZ/62/M379 amastigotes expressing red-shifted firefly luciferase from integrated ribosomal (28S) RNA locus infected in mouse J774.A1 cells assessed as reduction in parasite survival measured after 96 hrs by luminescence based analysis; assay type: functional, organism-based; conditions: MNYC/BZ/62/M379, J774.A1, 96 h
Outline: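 J774A.1 macrophages infected with stationary-phase luciferase-expressing promastigotes at 10:1 parasites:macrophage, overnight at 37 °C, 5% CO₂. Non-internalized parasites washed off and 1 × 10⁴ cells/well replated in MEM/10% HI-FBS. Compounds in DMSO added as serial 3-fold dilutions (typically 10 μM–1 nM) for 96 h. Luciferase luminescence read; EC50 from log-transformed sigmoidal variable-slope fit. Mean ± SD of ≥2 independent experiments.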

[4] = Metabolic stability in pre-warmed pooled human liver microsomes assessed as half life at 1 uM measured upto 60 mins by LC-MS analysis; assay type: ADME, Microsome
Outline: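 Compound at 1 μM final with 0.5 mg/mL pooled human or mouse liver microsomes, 1.3 mM NADP and 3.3 mM MgCl₂ in 100 mM potassium phosphate, pH 7.4. Reaction started with 1 U/mL G6PD at 37 °C with shaking.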

[5] = Cytotoxicity against mouse J774.A1 cells assessed as reduction in cell survival measured after 96 hrs by SYBR Green II dye based analysis; assay type: toxicity
Outline: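 Uninfected J774A.1 macrophages, 1 × 10⁴ cells/well in DMEM/10% HI-FBS, reattached 3 h, then exposed to compounds for 96 h. DNA content read after lysis with SYBR Green II (1:1000 in 1% Triton/PBS), 1 h dark at room temperature, fluorescence Ex 485/Em 535.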

[6] = Therapeutic index, ratio of EC50 for mouse J774.A1 cells to EC50 for antileishmanial activity against Leishmania mexicana MNYC/BZ/62/M379 amastigotes expressing red-shifted firefly luciferase from integrated ribosomal (28S) RNA locus infected in mouse J774.A1 cells; assay type: toxicity, cell-based; conditions: read-out: TI

Compound | viability at 96 h, 0.1 µM [1] [%] | survival at 0.1 µM (Leishmania mexicana [2]) [%] | pEC50 (Leishmania mexicana [3]) | half-life at 1 µM [4] [min] | EC50 at 96 h [5] [nM] | selectivity ratio [6]
CC1=C(C)/C(=C/NC2CCCCCC2)N=C1c1[nH]c(C)cc1C | 56.8 | 43.8 | 6.74 | – | – | –
COC1=CC(c2ccc(Cc3ccc(OC)cc3)[nH]2)=N/C1=C\NC1CCCCC1.Cl | 84.6 | 0.01 | 7.65 | 19.7 | 946 | 42
COC1=CC(c2ccc[nH]2)=N/C1=C\NC1CCCCC1 | 88.9 | 7.33 | 7.39 | – | > 1000 | > 25
FC(F)(F)Oc1ccc(OC2=CC(c3ccc[nH]3)=N/C2=C\NC2CCCCCC2)cc1 | 82.8 | 43 | 6.81 | – | 642 | 4.1
COC1=CC(c2ccc[nH]2)=N/C1=C\Nc1ccc(Cl)c(Cl)c1.Cl | 67.5 | 23.8 | 7.00 | 56.2 | > 1000 | > 10
CC1=C/C(=C/NC2CCCCCC2)N=C1c1ccc[nH]1 | 127 | 89 | – | – | – | –
CCCCCCCCCCCN/C=C1\N=C(c2ccc[nH]2)C=C1OC | 112 | 11.9 | 7.32 | – | > 1000 | > 21
COc1ccc(Oc2ccc(N/C=C3\N=C(c4ccc[nH]4)C(C)=C3C)cc2)cc1 | 65.9 | 108 | – | – | – | –
CC1=C(C)/C(=C/Nc2ccc(Cl)cc2)N=C1c1ccc[nH]1 | 88.1 | 92.2 | – | – | – | –
Clc1ccc(OC2=CC(c3ccc[nH]3)=N/C2=C\NC2CCCCCC2)cc1 | 100 | 19.8 | 7.20 | – | 367 | 5.8
CCC1=C(CC)/C(=C/NC2CCCCCCC2)N=C1c1ccc[nH]1 | 29.5 | 17 | – | – | – | –
CCC1=C/C(=C/NC2CCCCCC2)N=C1c1ccc[nH]1 | 32.2 | 33.9 | – | – | – | –
Cc1ccc(N/C=C2\N=C(c3ccc[nH]3)C3=C2CCCC3)cc1.Cl | 95.1 | 112 | – | 42.1 | – | –
CC1=C(C)/C(=C/NC23CC4CC(CC(C4)C2)C3)N=C1c1[nH]c(C)cc1C | 93.2 | 12.5 | 7.33 | – | 667 | 14
FC(F)(F)Oc1ccc(OC2=CC(c3ccc[nH]3)=N/C2=C\N[C@H]2CC[C@H](C(F)(F)F)CC2)cc1 | 108 | 33.2 | 7.05 | – | 852 | 9.6
C(/NC1CCCCCCC1)=C1/N=C(c2ccc[nH]2)C2=C1CCCC2 | 75.8 | 33.4 | – | – | – | –
CC1=C(C)/C(=C/Nc2ccc(Oc3ccc(C)cc3)cc2)N=C1c1ccc[nH]1 | 66.2 | 111 | – | – | – | –
C[C@H]1CC[C@H](N/C=C2\N=C(c3ccc[nH]3)C=C2Oc2ccc(Cl)cc2)CC1 | 80.1 | 27.5 | 7.14 | – | 321 | 4.4
C[C@H]1CC[C@@H](N/C=C2\N=C(c3ccc[nH]3)C=C2Oc2ccc(OC(F)(F)F)cc2)CC1 | 112 | 79.9 | – | – | – | –
FC(F)(F)Oc1ccc(N/C=C2\N=C(c3ccc[nH]3)C3=C2CCCC3)cc1 | 92.7 | 84.9 | – | – | – | –
FC(F)(F)Oc1ccc(OC2=CC(c3ccc[nH]3)=N/C2=C\NC2CCCCC2)cc1 | 81.3 | 52.7 | 7.08 | – | 982 | 11.7
CCCCCCCCCCCCCCCCOP(=O)([O-])OCC[N+](C)(C)C [MILTEFOSINE] | 39.2 | 0.02 | 5.46 | – | > 100000 | > 29
C[C@H]1CC[C@H](N/C=C2\N=C(c3ccc[nH]3)C=C2c2ccc(OC(F)(F)F)cc2)CC1 | 116 | 81.6 | – | – | – | –

Compound | viability at 96 h, 0.1 µM [1] [%] | survival at 0.1 µM (Leishmania mexicana [2]) [%] | pEC50 (Leishmania mexicana [3]) | half-life at 1 µM [4] [min] | EC50 at 96 h [5] [nM] | selectivity ratio [6]
COC1=CC(c2ccc[nH]2)=N/C1=C\Nc1ccc(OC(F)(F)F)cc1.Cl | 89.6 | 18.9 | 7.14 | > 60 | > 1000 | > 14
CC1=C(C)/C(=C/Nc2ccc(OC(F)(F)F)cc2)N=C1c1ccc[nH]1 | 77.2 | 102 | – | – | – | –
CCc1ccc(C2=N/C(=C\NC3CCCCCC3)C(OC)=C2)[nH]1.Cl | 52.5 | 0.3 | 7.43 | > 60 | 512 | 14
COC1=CC(c2ccc[nH]2)=N/C1=C\Nc1ccc(Cl)cc1 | 95.4 | 9.85 | 7.33 | – | > 1000 | > 21
COC1=CC(c2ccc(Cc3ccc(OC)cc3)[nH]2)=N/C1=C\NC1CCCCCCC1.Cl | 84.8 | -0.11 | 7.80 | 50.8 | 547 | 35
CC1=C/C(=C/NC2CCCCCCC2)N=C1c1ccc[nH]1 | 150 | 48.6 | – | – | – | –
FC(F)(F)Oc1ccc(OC2=CC(c3ccc[nH]3)=N/C2=C\NC2CCCCCCC2)cc1 | 92.9 | 37.6 | 7.00 | – | 982 | 9.9
CC1=C(C)/C(=C/NCC2CCCCCC2)N=C1c1ccc[nH]1 | 53.2 | 14.2 | 7.04 | – | 1600 | 17
CCC1=C(CC)/C(=C/NC2CCCCCC2)N=C1c1ccc[nH]1 | 26.7 | 27.5 | – | – | – | –
CCCCCCCCCCCN/C=C1\N=C(c2ccc[nH]2)C=C1Oc1ccc(OC(F)(F)F)cc1 | 96.7 | 58 | – | – | – | –
CCCCCCN/C=C1\N=C(c2ccc[nH]2)C=C1Oc1ccc(OC(F)(F)F)cc1 | 110 | 46.1 | 6.52 | – | 1100 | 3.6
C[C@H]1CC[C@H](N/C=C2\N=C(c3ccc[nH]3)C=C2Oc2cc(F)cc(F)c2)CC1 | 55.3 | 96.2 | – | – | – | –
Fc1cc(F)cc(OC2=CC(c3ccc[nH]3)=N/C2=C\NC2CCCCCC2)c1 | 65.8 | 87.2 | – | – | – | –
FC(F)(F)Oc1ccc(C2=CC(c3ccc[nH]3)=N/C2=C\NC2CCCCCC2)cc1 | 95.8 | 77.9 | – | – | – | –
COC1=CC(c2ccc(Cc3ccc(OC)cc3)[nH]2)=N/C1=C\NC1CCCCCC1.Cl | 84.6 | -0.11 | 7.79 | 25.6 | 959 | 59
COC1=CC(c2ccc[nH]2)=N/C1=C\Nc1ccccc1OC(F)(F)F | 81 | 69.9 | – | – | – | –
FC(F)(F)Oc1ccc(OC2=CC(c3ccc[nH]3)=N/C2=C\NCC2CCCCCC2)cc1 | 97.6 | 42.9 | 6.78 | – | 717 | 4.3
COC1=CC(c2ccc(Cc3ccc(OC)cc3)[nH]2)=N/C1=C\NC1CCCC1.Cl | 86.6 | 1.4 | 7.62 | 11.7 | 717 | 30
Clc1ccc(N/C=C2\N=C(c3ccc[nH]3)C3=C2CCCC3)cc1 | 67.2 | 103 | – | – | – | –
COC1=CC(c2ccc[nH]2)=N/C1=C\NC1CCN(Cc2ccccc2)CC1 | 124 | 24.6 | 7.10 | – | 625 | 7.9
CC1=C(C)/C(=C/Nc2ccc(C)cc2)N=C1c1ccc[nH]1 | 54.2 | 74 | – | – | – | –
CCC1=C/C(=C/NC2CCCCCCC2)N=C1c1ccc[nH]1 | 35.8 | 34.6 | – | – | – | –
